Measured values taken from ChEMBL document CHEMBL4257470, “Rational design and characterization of a DNA/HDAC dual-targeting inhibitor containing nitrogen mustard and 2-aminobenzamide moieties” (Medchemcomm, 2018).
Activity calls are given as the source filed them. The rule behind the calls is not given here.

How the values were obtained:
A-375 [1] = experiment: Induction of apoptosis in human A375 cells assessed as necrotic cells at 8 uM after 72 hrs by Alexa Fluor 488 Annexin/propidium iodide staining-based flow cytometric analysis (reference value: 1.64%); format: functional
A-375 [2] = experiment: Induction of apoptosis in human A375 cells assessed as early apoptotic cells at 2 uM after 72 hrs by Alexa Fluor 488 Annexin/propidium iodide staining-based flow cytometric analysis (reference value: 2.07%); format: functional
A-375 [3] = experiment: Induction of apoptosis in human A375 cells assessed as late apoptotic cells at 8 uM after 72 hrs by Alexa Fluor 488 Annexin/propidium iodide staining-based flow cytometric analysis (reference value: 10.22%); format: functional
A-375 [4] = experiment: Induction of apoptosis in human A375 cells assessed as necrotic cells at 16 uM after 72 hrs by Alexa Fluor 488 Annexin/propidium iodide staining-based flow cytometric analysis (reference value: 1.64%); format: functional
A-375 [5] = experiment: Induction of apoptosis in human A375 cells assessed as early apoptotic cells at 16 uM after 72 hrs by Alexa Fluor 488 Annexin/propidium iodide staining-based flow cytometric analysis (reference value: 2.07%); format: functional
A-375 [6] = experiment: Induction of apoptosis in human A375 cells assessed as late apoptotic cells at 16 uM after 72 hrs by Alexa Fluor 488 Annexin/propidium iodide staining-based flow cytometric analysis (reference value: 10.22%); format: functional
A-375 [7] = experiment: Induction of apoptosis in human A375 cells assessed as late apoptotic cells at 2 uM after 72 hrs by Alexa Fluor 488 Annexin/propidium iodide staining-based flow cytometric analysis (reference value: 10.22%); format: functional
NCI-H1299 = experiment: Antiproliferative activity against human H1299 cells after 72 hrs CCK8 assay; format: functional, cell-based; settings: NCI-H1299, 72 h
A-375 [8] = experiment: Induction of apoptosis in human A375 cells assessed as early apoptotic cells at 8 uM after 72 hrs by Alexa Fluor 488 Annexin/propidium iodide staining-based flow cytometric analysis (reference value: 2.07%); format: functional
[9] = Induction of DNA damage in human A375 cells assessed as phosphorylation of H2AX at Ser139 residues at 8 uM after 48 hrs relative to control; format: functional
Summary of the method: (§1)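 A375 cells seeded 7000 per well, treated next day for 48 h. Whole-cell γH2AX (Ser139) immunoassay read by absorbance, normalised to cell number and expressed as percent of untreated control; mean ± SD, n = 3; t-test.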

A-375 [10] = experiment: Cell cycle arrest in human A375 cells assessed as accumulation at G2/M phase at 8 uM after 72 hrs by propidium iodide/RNase staining based flow cytometric analysis relative to control; format: functional
Summary of the method: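 A375 cells (1.6 × 10^5 per well) plated 12 h, then treated with compound or DMSO for 72 h. Cells fixed overnight in 70% ethanol in phosphate buffer at –20 °C, stained 30 min at room temperature with RNase:PI (1:9). DNA content read by flow cytometry.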

A-375 [11] = experiment: Induction of apoptosis in human A375 cells assessed as necrotic cells at 2 uM after 72 hrs by Alexa Fluor 488 Annexin/propidium iodide staining-based flow cytometric analysis (reference value: 1.64%); format: functional
[12] = Induction of DNA damage in human A375 cells assessed as phosphorylation of H2AX at Ser139 residues at 16 uM after 48 hrs relative to control; format: functional; summary of the method: as §1
SMMC-7721 = experiment: Antiproliferative activity against human SMMC7721 cells after 72 hrs CCK8 assay; format: functional, cell-based; settings: SMMC-7721, 72 h
Summary of the method: (§2)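 Cells grown in RPMI1640 with 10% FBS, 1% penicillin/streptomycin, 37 °C, 5% CO2; log-phase cells seeded 3000–4000 per well, dosed after 12 h with a concentration series or solvent control for 72 h. CCK-8 added for 1 h, absorbance at 450 nm; IC50 from percent growth versus untreated control; mean of three experiments.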

A-375 [13] = experiment: Induction of apoptosis in human A375 cells assessed as viable cells at 2 uM after 72 hrs by Alexa Fluor 488 Annexin/propidium iodide staining-based flow cytometric analysis (reference value: 86.07%); format: functional; settings: A-375, 72 h, read-out: Activity
NCI-H460 = experiment: Antiproliferative activity against human H460 cells after 72 hrs CCK8 assay; format: functional, cell-based; settings: NCI-H460, 72 h; summary of the method: as §2
A-375 [14] = experiment: Induction of apoptosis in human A375 cells assessed as viable cells at 8 uM after 72 hrs by Alexa Fluor 488 Annexin/propidium iodide staining-based flow cytometric analysis (reference value: 86.07%); format: functional; settings: A-375, 72 h, read-out: Activity
A-375 [15] = experiment: Induction of apoptosis in human A375 cells assessed as viable cells at 16 uM after 72 hrs by Alexa Fluor 488 Annexin/propidium iodide staining-based flow cytometric analysis (reference value: 86.07%); format: functional; settings: A-375, 72 h, read-out: Activity
Histone deacetylase 8 = biological target: T1, Histone deacetylase 8 (Homo sapiens, UniProt Q9BY41); experiment: Inhibition of recombinant human HDAC8 using FLUOR DE LYS as substrate after 1 hr by fluorescence assay
T1 sequence (Q9BY41 whole entry): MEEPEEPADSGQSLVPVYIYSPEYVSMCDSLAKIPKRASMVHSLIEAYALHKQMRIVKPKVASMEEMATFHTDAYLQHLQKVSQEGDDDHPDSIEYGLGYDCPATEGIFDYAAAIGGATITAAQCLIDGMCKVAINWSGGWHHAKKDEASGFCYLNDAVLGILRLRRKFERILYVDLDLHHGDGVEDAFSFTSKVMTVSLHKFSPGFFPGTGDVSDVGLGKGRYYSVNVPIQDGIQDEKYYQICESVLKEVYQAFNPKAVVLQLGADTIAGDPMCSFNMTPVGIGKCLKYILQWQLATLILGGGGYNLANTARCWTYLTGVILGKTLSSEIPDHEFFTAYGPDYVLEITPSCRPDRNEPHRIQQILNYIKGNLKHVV
Summary of the method: (§3)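 Each isoform kit run with the enzyme preincubated with a concentration series of inhibitor, and substrate added after 5 min equilibration at 37 °C. Reaction ran 1 h at 37 °C, was stopped with developer for 10 min at 25 °C, and fluorescence was read at ex 360/em 460 nm. Activity taken as percent of control; IC50 by regression of dose–inhibition data.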

Histone deacetylase 2 = Histone deacetylase 2 (Homo sapiens, UniProt Q92769); experiment: Inhibition of recombinant human HDAC2 using FLUOR DE LYS-Green as substrate after 1 hr by fluorescence assay
Summary of the method: (§4)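 Enzyme preincubated with a concentration series of inhibitor; Fluor de Lys-Green substrate equilibrated at 37 °C for 5 min, then added to start the reaction. Incubated 1 h at 37 °C, stopped with developer for 10 min at 25 °C, fluorescence read at ex 360/em 460 nm. Activity taken as percent of control; IC50 by regression of dose–inhibition data.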

A549 = experiment: Antiproliferative activity against human A549 cells after 72 hrs CCK8 assay; format: functional, cell-based; settings: A549, 72 h
A-375 [16] = experiment: Anticlonogenic activity against human A375 cells after 7 days by crystal violet staining based assay; format: functional, cell-based
Summary of the method: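 A375 cells seeded at 3000 per well, treated after 24 h with compound or DMSO; after 7 days colonies fixed in 3.7% formaldehyde and stained with 0.1% crystal violet.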

Histone deacetylase 1 = Histone deacetylase 1 (Homo sapiens, UniProt Q13547); experiment: Inhibition of recombinant human HDAC1 using FLUOR DE LYS SIRT1 deacetylase substrate after 1 hr by fluorescence assay; summary of the method: as §3
[17] = biological target: Histone deacetylase 3/NCoR1 (Homo sapiens, UniProt O15379); experiment: Inhibition of recombinant human HDAC3/NCOR1 using FLUOR DE LYS SIRT1 deacetylase substrate after 1 hr by fluorescence assay; format: protein-complex assay; summary of the method: as §3
[18] = biological target: Histone deacetylase (Homo sapiens) (UniProt Q13547+O15379+Q9UBN7+Q92769+Q9UQL6+Q8WUI4+Q9BY41+Q96DB2+P56524+Q9UKV0+Q969S8); experiment: Inhibition of HDAC in human HeLa cell nuclear extracts at 0.1 to 10000 uM using FLUOR DE LYS-Green as substrate after 1 hr by fluorescence assay; format: protein assay; summary of the method: as §4
[19] = biological target: T2, Protein deacetylase HDAC6 (Homo sapiens, UniProt Q9UBN7); experiment: Inhibition of recombinant human HDAC6 using FLUOR DE LYS SIRT1, deacetylase as substrate after 1 hr by fluorescence assay; summary of the method: as §3
T2 sequence (Q9UBN7 whole entry): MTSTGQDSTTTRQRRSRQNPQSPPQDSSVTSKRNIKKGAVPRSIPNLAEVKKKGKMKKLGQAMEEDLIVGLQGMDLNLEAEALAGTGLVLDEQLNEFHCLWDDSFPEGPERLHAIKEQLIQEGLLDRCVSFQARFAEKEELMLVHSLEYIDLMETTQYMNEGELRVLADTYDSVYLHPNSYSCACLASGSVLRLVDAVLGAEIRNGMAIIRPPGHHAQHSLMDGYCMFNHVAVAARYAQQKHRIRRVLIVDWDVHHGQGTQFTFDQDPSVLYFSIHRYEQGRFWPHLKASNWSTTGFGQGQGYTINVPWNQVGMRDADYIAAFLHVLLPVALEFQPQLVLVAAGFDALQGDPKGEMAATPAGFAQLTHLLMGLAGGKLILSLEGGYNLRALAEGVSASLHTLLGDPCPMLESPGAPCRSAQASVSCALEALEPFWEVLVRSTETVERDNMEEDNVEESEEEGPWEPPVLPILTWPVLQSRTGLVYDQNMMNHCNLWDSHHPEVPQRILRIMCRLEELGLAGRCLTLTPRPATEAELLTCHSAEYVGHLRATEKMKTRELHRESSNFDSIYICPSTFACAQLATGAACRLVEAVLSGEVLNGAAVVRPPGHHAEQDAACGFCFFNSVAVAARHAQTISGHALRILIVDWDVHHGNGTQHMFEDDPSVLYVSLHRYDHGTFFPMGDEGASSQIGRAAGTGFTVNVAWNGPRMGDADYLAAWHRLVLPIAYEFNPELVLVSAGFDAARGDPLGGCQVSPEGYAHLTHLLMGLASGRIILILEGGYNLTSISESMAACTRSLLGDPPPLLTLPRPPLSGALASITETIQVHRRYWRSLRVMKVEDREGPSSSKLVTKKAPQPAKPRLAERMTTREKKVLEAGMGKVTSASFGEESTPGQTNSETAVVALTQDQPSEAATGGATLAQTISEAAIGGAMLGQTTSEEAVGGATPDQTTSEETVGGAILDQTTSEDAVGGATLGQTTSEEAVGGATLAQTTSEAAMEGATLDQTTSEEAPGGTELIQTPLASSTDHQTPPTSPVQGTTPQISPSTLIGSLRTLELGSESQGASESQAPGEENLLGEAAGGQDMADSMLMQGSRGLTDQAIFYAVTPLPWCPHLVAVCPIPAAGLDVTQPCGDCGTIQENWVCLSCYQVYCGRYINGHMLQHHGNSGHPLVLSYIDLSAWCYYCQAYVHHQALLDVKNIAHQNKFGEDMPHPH

HepG2 = experiment: Antiproliferative activity against human HepG2 cells after 72 hrs CCK8 assay; format: functional, cell-based; settings: HepG2, 72 h
A-375 [20] = experiment: Induction of apoptosis in human A375 cells after 72 hrs by Alexa Fluor 488 Annexin/propidium iodide staining-based flow cytometric analysis; format: functional, cell-based
A-375 [21] = experiment: Antiproliferative activity against human A375 cells after 72 hrs CCK8 assay; format: functional, cell-based; settings: A-375, 72 h

Histone deacetylase 1, sequence (Q13547 whole entry): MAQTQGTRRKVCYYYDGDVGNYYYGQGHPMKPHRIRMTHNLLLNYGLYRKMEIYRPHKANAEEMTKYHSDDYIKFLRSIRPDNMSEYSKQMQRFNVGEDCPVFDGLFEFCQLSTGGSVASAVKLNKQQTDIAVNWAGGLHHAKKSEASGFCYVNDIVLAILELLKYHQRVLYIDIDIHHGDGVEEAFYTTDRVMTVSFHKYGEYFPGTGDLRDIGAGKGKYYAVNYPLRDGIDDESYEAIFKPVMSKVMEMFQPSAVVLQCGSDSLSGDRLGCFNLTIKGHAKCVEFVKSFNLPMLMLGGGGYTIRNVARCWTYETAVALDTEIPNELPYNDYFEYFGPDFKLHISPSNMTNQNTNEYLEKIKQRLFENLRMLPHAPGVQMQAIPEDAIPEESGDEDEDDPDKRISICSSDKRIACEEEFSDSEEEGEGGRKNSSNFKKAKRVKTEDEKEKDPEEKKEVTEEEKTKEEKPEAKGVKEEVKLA
Histone deacetylase 2, sequence (Q92769 whole entry): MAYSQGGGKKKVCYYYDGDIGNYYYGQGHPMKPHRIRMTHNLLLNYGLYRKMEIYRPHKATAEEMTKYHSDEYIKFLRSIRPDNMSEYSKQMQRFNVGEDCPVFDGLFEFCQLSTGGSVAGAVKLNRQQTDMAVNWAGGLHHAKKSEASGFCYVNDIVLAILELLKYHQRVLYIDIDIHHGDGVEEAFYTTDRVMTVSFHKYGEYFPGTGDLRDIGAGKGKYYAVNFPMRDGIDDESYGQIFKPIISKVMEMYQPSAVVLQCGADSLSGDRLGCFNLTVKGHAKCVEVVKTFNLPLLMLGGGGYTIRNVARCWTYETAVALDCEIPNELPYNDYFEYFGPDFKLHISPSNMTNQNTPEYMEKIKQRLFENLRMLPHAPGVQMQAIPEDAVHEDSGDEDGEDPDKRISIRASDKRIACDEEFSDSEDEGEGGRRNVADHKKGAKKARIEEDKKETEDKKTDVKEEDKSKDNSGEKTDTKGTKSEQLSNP
Histone deacetylase 3/NCoR1, sequence (O15379 whole entry): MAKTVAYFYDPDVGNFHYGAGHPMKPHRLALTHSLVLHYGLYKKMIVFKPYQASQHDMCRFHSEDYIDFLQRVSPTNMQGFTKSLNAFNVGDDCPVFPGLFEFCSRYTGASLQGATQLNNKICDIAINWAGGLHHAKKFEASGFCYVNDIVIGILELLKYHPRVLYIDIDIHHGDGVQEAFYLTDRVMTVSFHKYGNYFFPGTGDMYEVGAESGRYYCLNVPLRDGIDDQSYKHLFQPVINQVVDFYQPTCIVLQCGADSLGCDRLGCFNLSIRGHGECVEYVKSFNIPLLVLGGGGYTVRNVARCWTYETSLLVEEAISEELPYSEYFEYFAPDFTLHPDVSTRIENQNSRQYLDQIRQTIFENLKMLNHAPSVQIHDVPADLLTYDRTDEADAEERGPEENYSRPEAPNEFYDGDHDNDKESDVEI
Histone deacetylase 3/NCoR1, sequence (O75376 whole entry, further chain): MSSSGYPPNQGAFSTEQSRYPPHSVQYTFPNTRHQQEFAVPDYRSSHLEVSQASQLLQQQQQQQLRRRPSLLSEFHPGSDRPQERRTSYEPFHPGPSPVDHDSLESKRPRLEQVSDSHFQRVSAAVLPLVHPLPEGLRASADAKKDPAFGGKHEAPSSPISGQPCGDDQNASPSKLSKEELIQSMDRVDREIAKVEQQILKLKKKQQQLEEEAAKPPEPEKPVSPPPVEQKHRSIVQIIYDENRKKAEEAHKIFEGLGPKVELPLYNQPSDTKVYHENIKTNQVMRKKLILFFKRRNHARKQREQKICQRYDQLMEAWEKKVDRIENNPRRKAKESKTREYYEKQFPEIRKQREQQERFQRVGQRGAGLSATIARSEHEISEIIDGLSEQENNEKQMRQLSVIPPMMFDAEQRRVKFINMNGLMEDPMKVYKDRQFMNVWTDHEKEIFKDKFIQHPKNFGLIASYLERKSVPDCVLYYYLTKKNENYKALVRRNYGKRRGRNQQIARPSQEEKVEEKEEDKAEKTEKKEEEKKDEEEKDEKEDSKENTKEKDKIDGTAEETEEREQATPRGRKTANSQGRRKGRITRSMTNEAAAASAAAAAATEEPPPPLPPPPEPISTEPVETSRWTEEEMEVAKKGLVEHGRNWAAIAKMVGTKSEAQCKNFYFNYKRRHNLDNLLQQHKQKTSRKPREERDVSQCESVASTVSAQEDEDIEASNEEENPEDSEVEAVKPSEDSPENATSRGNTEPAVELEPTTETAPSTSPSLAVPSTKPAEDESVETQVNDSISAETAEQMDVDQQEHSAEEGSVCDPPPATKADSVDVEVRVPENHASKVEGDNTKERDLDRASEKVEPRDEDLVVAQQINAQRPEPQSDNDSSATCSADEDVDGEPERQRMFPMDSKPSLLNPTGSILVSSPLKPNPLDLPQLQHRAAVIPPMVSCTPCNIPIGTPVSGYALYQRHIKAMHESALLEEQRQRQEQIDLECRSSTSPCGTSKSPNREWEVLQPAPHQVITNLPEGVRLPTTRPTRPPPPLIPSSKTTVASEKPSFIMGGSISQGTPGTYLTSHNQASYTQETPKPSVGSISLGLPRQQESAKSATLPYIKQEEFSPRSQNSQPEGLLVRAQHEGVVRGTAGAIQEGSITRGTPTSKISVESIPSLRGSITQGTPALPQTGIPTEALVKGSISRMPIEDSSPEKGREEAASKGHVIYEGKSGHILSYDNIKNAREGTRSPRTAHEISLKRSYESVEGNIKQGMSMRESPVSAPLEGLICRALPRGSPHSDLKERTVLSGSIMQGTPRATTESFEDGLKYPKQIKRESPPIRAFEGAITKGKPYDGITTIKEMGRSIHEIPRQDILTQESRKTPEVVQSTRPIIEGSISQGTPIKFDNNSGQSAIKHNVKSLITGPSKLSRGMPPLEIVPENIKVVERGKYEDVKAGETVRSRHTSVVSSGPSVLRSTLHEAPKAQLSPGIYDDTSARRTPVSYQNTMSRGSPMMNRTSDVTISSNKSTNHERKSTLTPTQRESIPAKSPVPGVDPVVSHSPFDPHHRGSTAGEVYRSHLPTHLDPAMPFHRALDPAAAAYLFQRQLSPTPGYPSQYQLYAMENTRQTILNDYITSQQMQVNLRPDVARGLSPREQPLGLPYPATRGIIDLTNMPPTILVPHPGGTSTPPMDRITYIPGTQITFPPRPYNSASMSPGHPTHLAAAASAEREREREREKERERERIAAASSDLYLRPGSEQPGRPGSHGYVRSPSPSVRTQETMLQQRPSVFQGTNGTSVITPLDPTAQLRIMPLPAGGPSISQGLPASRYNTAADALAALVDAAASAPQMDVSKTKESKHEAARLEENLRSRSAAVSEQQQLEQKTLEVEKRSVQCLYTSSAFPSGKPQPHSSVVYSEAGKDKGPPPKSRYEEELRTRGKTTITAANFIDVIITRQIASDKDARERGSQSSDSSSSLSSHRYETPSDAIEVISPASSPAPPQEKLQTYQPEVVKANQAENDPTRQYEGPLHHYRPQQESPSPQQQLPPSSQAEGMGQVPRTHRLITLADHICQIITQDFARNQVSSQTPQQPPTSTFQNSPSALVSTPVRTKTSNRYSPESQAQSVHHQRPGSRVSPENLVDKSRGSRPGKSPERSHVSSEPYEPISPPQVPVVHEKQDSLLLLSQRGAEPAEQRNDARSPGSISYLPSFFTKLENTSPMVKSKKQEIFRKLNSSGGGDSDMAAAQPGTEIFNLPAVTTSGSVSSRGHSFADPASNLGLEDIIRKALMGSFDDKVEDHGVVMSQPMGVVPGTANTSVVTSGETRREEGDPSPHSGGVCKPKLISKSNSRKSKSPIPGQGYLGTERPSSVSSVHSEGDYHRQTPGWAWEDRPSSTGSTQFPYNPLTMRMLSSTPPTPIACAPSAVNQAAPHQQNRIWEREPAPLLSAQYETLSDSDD

| Compound | Activity (A-375 [1]) [%] | Activity (A-375 [2]) [%] | Activity (A-375 [3]) [%] | Activity (A-375 [4]) [%] | Activity (A-375 [5]) [%] | Activity (A-375 [6]) [%] | Activity (A-375 [7]) [%] | IC50 (NCI-H1299) [µM] | Activity (A-375 [8]) [%] | Activity [9] [%] | Activity (A-375 [10]) [%] | Activity (A-375 [11]) [%] | Activity [12] [%] | IC50 (SMMC-7721) [µM] | viability at 2 µM (A-375 [13]) [%] | IC50 (NCI-H460) [µM] | viability at 8 µM (A-375 [14]) [%] | viability at 16 µM (A-375 [15]) [%] | other results |
| --- | --- | --- | --- | --- | --- | --- | --- | --- | --- | --- | --- | --- | --- | --- | --- | --- | --- | --- | --- |
| O=C(O)CCCc1ccc(N(CCCl)CCCl)cc1 [CHLORAMBUCIL] | 2.34 | 1.62 | 8.41 | 6.44 | 4.21 | 18.21 | 6.95 | 116 | 2.11 | 128.9 | 47.6 | 1.36 | 128.6 | 163 | 90.1 | 28.9 | 87.1 | 71.1 |  |
| Nc1ccccc1NC(=O)CCCc1ccc(N(CCCl)CCCl)cc1 | 12.05 | 5.76 | 42.54 | 3.78 | 12.31 | 48.69 | 11.63 | 5.5 | 7.39 | 159 | 79.2 | 2.77 | 213.3 | 4 | 79.8 | 3.1 | 38 | 35.2 | IC50 (Histone deacetylase 8): 75.2 µM; IC50 (Histone deacetylase 2): 32.9 µM; IC50 (A549): 6.2 µM; Activity (A-375 [16]): Dose-dependent effect; IC50 (Histone deacetylase 1): > 160 µM; IC50 [17]: 9.52 µM; inhibition [18]: Active; IC50 [19]: > 160 µM; IC50 (HepG2): 14.2 µM; Activity (A-375 [20]): Dose-dependent effect; IC50 (A-375 [21]): 6.1 µM |
| CC(=O)Nc1ccc(C(=O)Nc2ccccc2N)cc1 [TACEDINALINE] | 0.71 | 9.54 | 9.09 | 1.01 | 36.31 | 26.71 | 11.03 |  | 19.04 | 104.5 | 10.8 | 1.04 | 118.8 | 16.9 | 78.4 | 9.7 | 70.4 | 36 |  |
